# Measurements as given in ChEMBL document CHEMBL1137155, “Identification of [(naphthalene-1-carbonyl)-amino]-acetic acid derivatives as nonnucleoside inhibitors of HCV NS5B RNA dependent RNA polymerase” (Bioorg Med Chem Lett, 2004).
# Tests used:
# [1] = target: RNA-directed RNA polymerase (Hepacivirus hominis, UniProt O39930); experiment: Inhibitory concentration against HCV NS5B RNA dependent RNA polymerase
# Summary of the method: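 Enzyme: recombinant C-terminally truncated NS5B from genotype 1b, BK strain. Inhibitor was pre-incubated with the enzyme for 15 min. An RNA template, NTPs and [α-32P]GTP were then added, and the reaction ran for 2 h at room temperature. Product RNA was collected by filtration, and incorporated radioactivity was measured by scintillation counting.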
# DNA polymerase beta = DNA polymerase beta (Homo sapiens, UniProt P06746); experiment: Inhibitory concentration against human beta polymerase
# Chain of RNA-directed RNA polymerase (O39930 whole entry, the tested form may be a part): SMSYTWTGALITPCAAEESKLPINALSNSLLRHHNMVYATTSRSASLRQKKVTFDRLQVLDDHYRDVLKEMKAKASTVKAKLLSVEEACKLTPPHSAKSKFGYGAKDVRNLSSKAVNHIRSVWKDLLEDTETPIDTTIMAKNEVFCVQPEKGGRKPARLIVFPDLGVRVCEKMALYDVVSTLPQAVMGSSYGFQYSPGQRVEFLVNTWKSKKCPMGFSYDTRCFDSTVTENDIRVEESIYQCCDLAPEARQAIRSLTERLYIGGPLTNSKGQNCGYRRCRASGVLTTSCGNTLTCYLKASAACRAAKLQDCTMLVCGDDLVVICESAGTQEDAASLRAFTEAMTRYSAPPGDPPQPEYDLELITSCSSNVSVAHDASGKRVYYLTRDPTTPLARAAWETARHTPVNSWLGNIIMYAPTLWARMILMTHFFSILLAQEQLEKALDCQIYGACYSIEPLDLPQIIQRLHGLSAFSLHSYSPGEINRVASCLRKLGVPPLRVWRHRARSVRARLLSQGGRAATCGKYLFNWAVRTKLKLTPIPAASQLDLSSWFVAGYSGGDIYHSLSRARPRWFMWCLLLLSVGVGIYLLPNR
IC50 [1] [nM],IC50 (DNA polymerase beta) [nM],Compound
2900,–,C#CCOC(=O)N(CC(=O)O)C(=O)c1c(Br)ccc2c(C(F)(F)F)c(OC)ccc12
900,–,COc1ccc2c(C(=O)N(CC(=O)O)CC(=O)O)cccc2c1C(F)(F)F
3300,–,C=CCOC(=O)N(CC(=O)O)C(=O)c1c(Br)ccc2c(C(F)(F)F)c(OC)ccc12
4900,–,CCCOC(=O)N(CC(=O)O)C(=O)c1c(Br)ccc2c(C(F)(F)F)c(OC)ccc12
6400,–,COc1ccc2c(C(=O)N(CC(=O)O)C(=O)OCC(C)(C)C)c(Br)ccc2c1C(F)(F)F
120,–,COc1ccc2c(C(=O)NC(CCC(=O)O)C(=O)O)c(Br)ccc2c1C(F)(F)F (stereo unspecified)
1200,–,COc1ccc2c(C(=O)NC(CC(=O)O)C(=O)O)cccc2c1Br (stereo unspecified)
1300,–,COc1ccc2c(C(=O)NC(CC(=O)O)C(=O)O)cccc2c1C(F)(F)F (stereo unspecified)
490,–,COc1ccc2c(C(=O)NC(CCC(=O)O)C(=O)O)cccc2c1C(F)(F)F (stereo unspecified)
7700,–,COc1ccc2c(C(=O)N(CC(=O)O)C(=O)OCC(C)C)c(Br)ccc2c1C(F)(F)F
2100,–,COc1ccc2c(C(=O)NC(CC(=O)O)C(=O)O)c(F)ccc2c1C(F)(F)F (stereo unspecified)
5100,–,COc1ccc2c(C(=O)N(C)CC(=O)O)c(Cl)ccc2c1C(F)(F)F
2000,–,COc1ccc2c(C(=O)N(C)CC(=O)O)c(Br)ccc2c1C(F)(F)F
910,–,COc1ccc2c(C(=O)NC(CC(=O)O)C(=O)O)c(Br)ccc2c1C(F)(F)F (stereo unspecified)
1400,–,COc1ccc2c(C(=O)NC(CCC(=O)O)C(=O)O)c(F)ccc2c1C(F)(F)F (stereo unspecified)
590,–,COc1ccc2c(C(=O)NC(CCC(=O)O)C(=O)O)cccc2c1Br (stereo unspecified)
3100,–,CCOC(=O)N(CC(=O)O)C(=O)c1c(Br)ccc2c(C(F)(F)F)c(OC)ccc12
11300,–,COC(=O)N(CC(=O)O)C(=O)c1c(OC)ccc2c(C(F)(F)F)c(OC)ccc12
1400,–,COC(=O)N(CC(=O)O)C(=O)c1c(Br)ccc2c(C(F)(F)F)c(OC)ccc12
15200,–,COC(=O)N(CC(=O)O)C(=O)c1c(F)ccc2c(C(F)(F)F)c(OC)ccc12
5000,> 100000,COC(=O)N(CC(=O)O)C(=O)c1c(Cl)ccc2c(C(F)(F)F)c(OC)ccc12

Compound,IC50 [1] [nM],IC50 (DNA polymerase beta) [nM]
COc1ccc2ccccc2c1C(=O)NC(CC(=O)O)C(=O)O (stereo unspecified),> 10000,–
COC(=O)N(CC(=O)O)C(=O)c1c(-c2ccc(Cl)cc2)ccc2c(C(F)(F)F)c(OC)ccc12,> 20000,–
COC(=O)N(CCC(=O)O)C(=O)c1c(Br)ccc2c(C(F)(F)F)c(OC)ccc12,> 10000,–
COC(=O)N(CC(=O)O)C(=O)c1cccc2c(C(F)(F)F)c(OC)ccc12,> 26000,–
